Source: publication PMC8978659 (RSC Advances, 2021)

System: RAW264.7 cells
Test: Cytotoxicity test, CCK-8
Assay type: cell-based
Details: 10 μM, 48 h, CCK-8, OD 450 nm, duplicate independent experiments
Summary of the method: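 RAW264.7 cells seeded at 1 × 10^5 per mL and exposed for 48 h to test compound at 0, 1.25, 2.5, 5 and 10 μM. CCK-8 reagent added, then 4 h at 37 °C protected from light. Absorbance read at 450 nm. Survival rate = OD of treated / OD of blank control; cytotoxic effect = 1 − survival rate.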

Structure (SMILES): NCC1CC(=S)N2CC3CCCN4CCCC(C34)C2C1 (stereo not shown) [M19, 13-Aminomethyl-15-thiomatrine]
- cell viability inhibition: about 20%
